Measurements from ChEMBL document CHEMBL1140405, “6-Acylamino-2-aminoquinolines as potent melanin-concentrating hormone 1 receptor antagonists. Identification, structure-activity relationship, and investigation of binding mode” (J Med Chem, 2005).
Values after ≈ are worked out from the molar mass of the structure shown.

Key:
[1] = target: Melanin-concentrating hormone receptor 1 (Homo sapiens, UniProt Q99705); assay: Displacement of 150p M [125I]MCH from human MCH1R expressed in CHO-K1 cells at 10 uM; format: cell-based
Chain of Melanin-concentrating hormone receptor 1 (Q99705 whole entry): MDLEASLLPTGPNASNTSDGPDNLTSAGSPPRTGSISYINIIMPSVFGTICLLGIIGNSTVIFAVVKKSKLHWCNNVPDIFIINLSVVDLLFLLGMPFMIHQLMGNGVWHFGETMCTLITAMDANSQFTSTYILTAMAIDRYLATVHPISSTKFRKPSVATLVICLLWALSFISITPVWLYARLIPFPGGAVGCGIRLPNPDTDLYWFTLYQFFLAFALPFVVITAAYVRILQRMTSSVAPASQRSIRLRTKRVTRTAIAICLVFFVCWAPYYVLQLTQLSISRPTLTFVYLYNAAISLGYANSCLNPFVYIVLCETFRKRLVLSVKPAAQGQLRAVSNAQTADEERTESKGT

[2] = target: Melanin-concentrating hormone receptor 2 (Homo sapiens, UniProt Q969V1); assay: Displacement of 30 pM [125I]-MCH from human MCH2R expressed in CHO-K1 in whole-cell binding assay
Chain of Melanin-concentrating hormone receptor 2 (Q969V1 whole entry): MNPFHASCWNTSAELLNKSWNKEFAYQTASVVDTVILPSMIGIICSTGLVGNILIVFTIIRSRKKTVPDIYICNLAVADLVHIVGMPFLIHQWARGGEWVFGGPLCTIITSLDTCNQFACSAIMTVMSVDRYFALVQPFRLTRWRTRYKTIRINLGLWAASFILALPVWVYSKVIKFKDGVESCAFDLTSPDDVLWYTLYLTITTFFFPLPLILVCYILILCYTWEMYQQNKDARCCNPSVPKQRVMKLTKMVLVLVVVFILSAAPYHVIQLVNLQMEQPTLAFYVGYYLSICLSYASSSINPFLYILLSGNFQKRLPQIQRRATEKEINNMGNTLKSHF

[3] = target: 5-hydroxytryptamine receptor 1B (Homo sapiens, UniProt P28222); assay: Inhibitory concentration against 5-hydroxytryptamine 1B receptor
Chain of 5-hydroxytryptamine receptor 1B (P28222 whole entry): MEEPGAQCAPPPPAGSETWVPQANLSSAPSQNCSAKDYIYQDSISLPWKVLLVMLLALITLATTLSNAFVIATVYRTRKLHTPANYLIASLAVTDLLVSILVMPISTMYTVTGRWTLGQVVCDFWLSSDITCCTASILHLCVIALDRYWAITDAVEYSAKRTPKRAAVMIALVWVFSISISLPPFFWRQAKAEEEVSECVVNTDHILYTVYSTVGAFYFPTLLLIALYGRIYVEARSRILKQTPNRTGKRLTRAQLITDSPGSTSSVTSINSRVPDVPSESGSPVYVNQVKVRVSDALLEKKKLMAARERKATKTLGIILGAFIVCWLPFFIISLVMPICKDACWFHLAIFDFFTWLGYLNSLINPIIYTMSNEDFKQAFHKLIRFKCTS

[4] = target: T1, 5-hydroxytryptamine receptor 2C (Homo sapiens, UniProt P28335); assay: Inhibitory concentration against 5-hydroxytryptamine 2C receptor expressed in CHO-K1 cells using [3H]mesulergine; format: cell-based
T1 sequence (P28335 whole entry): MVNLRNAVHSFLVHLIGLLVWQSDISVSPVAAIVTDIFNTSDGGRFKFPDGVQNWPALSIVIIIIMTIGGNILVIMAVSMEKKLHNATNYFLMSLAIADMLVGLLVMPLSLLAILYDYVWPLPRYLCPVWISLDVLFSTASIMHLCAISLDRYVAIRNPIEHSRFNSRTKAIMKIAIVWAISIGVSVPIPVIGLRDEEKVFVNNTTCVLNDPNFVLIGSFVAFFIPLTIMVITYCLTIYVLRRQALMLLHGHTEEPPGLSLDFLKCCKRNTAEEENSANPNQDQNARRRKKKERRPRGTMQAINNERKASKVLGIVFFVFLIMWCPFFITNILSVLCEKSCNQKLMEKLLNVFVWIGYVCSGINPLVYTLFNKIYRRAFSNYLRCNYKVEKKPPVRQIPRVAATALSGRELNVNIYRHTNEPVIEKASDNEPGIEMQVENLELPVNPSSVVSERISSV
Method in brief: (§1)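 SPA competition binding on purchased membranes from CHO-K1 cells expressing h5-HT2c (4 μg/well), with YSi-WGA beads (0.4 mg/well) and [3H]mesulergine tracer, across various test-compound concentrations. Buffer is 50 mM Tris pH 7.7, 50 mM MgCl2 and 0.1% pargyline. Nonspecific binding uses 1 μM cold mesulergine. IC50 is taken by nonlinear regression.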

D(3) dopamine receptor = D(3) dopamine receptor (Homo sapiens, UniProt P35462); assay: Inhibitory concentration against dopamine receptor D3
Chain of D(3) dopamine receptor (P35462 whole entry): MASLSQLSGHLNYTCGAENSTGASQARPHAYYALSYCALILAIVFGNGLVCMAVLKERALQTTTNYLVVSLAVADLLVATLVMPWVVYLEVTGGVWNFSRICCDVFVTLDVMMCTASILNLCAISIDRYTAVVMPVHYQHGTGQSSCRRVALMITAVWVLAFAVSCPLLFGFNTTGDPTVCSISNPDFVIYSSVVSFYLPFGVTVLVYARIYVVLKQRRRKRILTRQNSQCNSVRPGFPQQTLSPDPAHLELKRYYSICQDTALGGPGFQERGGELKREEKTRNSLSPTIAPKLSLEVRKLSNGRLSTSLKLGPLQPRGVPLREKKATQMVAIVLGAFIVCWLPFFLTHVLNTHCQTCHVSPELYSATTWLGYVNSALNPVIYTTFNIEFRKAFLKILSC

[5] = target: T2, Muscarinic acetylcholine receptor M2 (Homo sapiens, UniProt P08172); assay: Inhibitory concentration against muscarinic acetylcholine receptor M2
T2 sequence (P08172 whole entry): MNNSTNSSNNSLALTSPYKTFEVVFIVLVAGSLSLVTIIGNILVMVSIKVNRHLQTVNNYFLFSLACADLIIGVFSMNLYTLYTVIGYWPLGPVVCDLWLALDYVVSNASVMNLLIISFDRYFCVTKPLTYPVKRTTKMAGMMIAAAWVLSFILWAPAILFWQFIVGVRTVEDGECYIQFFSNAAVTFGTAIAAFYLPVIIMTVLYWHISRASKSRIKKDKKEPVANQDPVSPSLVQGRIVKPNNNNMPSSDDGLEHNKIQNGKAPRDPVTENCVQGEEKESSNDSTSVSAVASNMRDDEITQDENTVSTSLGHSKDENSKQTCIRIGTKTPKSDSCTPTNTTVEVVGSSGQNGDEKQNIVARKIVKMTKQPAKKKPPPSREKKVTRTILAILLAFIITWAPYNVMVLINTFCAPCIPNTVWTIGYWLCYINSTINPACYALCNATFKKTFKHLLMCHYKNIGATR

Histamine H2 receptor = Histamine H2 receptor (Homo sapiens, UniProt P25021); assay: Inhibitory concentration against Histamine H2 receptor
Chain of Histamine H2 receptor (P25021 whole entry): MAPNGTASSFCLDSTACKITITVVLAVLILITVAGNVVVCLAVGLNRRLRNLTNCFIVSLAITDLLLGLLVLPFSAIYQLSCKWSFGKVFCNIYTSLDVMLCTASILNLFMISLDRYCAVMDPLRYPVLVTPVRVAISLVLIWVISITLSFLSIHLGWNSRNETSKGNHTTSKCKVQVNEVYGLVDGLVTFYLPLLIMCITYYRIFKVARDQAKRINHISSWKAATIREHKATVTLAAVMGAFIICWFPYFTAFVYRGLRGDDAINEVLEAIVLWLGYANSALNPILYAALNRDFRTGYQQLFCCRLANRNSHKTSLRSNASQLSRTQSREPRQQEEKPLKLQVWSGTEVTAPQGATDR

[6] = target: 5-hydroxytryptamine receptor 2A (Homo sapiens, UniProt P28223); assay: Inhibitory concentration against 5-hydroxytryptamine 2A receptor
Chain of 5-hydroxytryptamine receptor 2A (P28223 whole entry): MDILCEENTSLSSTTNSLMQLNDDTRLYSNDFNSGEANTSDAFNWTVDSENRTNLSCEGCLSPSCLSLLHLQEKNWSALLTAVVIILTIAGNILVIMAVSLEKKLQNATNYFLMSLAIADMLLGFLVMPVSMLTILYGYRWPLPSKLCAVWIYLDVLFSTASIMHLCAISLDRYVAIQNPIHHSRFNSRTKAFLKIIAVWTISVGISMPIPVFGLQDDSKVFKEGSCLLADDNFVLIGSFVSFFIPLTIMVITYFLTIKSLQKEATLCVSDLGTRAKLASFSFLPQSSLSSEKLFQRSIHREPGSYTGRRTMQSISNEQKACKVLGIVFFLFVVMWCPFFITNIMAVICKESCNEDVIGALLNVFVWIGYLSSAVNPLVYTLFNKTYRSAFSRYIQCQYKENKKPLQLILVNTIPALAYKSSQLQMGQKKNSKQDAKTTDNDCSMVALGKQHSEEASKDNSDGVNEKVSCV

[7] = target: T3, Muscarinic acetylcholine receptor M1 (Homo sapiens, UniProt P11229); assay: Inhibitory concentration against muscarinic acetylcholine receptor M1
T3 sequence (P11229 whole entry): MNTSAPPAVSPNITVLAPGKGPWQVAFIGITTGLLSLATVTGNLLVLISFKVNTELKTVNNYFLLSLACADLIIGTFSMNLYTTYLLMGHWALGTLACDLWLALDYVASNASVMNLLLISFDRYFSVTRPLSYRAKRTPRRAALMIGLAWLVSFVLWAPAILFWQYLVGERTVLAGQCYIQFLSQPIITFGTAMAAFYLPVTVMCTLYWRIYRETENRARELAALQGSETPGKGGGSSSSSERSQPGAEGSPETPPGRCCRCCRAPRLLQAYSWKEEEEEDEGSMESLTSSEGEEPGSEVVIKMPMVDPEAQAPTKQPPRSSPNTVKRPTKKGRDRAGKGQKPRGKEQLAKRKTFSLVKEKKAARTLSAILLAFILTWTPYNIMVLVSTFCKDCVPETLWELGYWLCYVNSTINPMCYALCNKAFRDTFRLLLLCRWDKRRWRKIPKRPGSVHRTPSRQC

D(1A) dopamine receptor = D(1A) dopamine receptor (Homo sapiens, UniProt P21728); assay: Inhibitory concentration against dopamine receptor D1
Chain of D(1A) dopamine receptor (P21728 whole entry): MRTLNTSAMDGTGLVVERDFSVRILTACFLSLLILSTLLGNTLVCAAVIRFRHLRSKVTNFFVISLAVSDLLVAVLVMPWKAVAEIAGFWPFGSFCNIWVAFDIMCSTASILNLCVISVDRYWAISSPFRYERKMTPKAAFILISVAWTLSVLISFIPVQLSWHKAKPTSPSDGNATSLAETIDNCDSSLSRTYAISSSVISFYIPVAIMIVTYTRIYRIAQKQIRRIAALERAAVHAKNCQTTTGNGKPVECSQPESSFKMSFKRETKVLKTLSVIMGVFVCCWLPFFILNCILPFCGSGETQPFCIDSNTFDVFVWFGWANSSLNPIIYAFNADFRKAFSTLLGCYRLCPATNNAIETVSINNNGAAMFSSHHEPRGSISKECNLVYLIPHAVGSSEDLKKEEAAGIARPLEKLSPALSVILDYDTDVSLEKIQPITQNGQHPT

[8] = target: T4, Adrenergic receptor alpha-2 (Homo sapiens, UniProt P08913+P18825+P18089); assay: Inhibitory concentration against alpha-2 adrenergic receptor; format: protein assay
T4 sequence (P08913 whole entry): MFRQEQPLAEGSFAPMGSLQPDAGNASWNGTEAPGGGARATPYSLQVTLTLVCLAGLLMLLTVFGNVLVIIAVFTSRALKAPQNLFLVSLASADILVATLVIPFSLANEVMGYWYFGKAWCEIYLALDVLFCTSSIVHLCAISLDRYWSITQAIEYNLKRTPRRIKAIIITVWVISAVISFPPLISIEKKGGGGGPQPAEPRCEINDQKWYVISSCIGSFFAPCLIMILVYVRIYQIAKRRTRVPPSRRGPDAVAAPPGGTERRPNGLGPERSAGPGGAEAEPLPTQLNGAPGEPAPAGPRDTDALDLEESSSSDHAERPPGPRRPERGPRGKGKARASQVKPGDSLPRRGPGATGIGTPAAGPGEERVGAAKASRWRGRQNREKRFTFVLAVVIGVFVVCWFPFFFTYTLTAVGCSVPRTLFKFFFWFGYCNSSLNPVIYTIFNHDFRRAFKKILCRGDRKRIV
T4 sequence (P18825 whole entry): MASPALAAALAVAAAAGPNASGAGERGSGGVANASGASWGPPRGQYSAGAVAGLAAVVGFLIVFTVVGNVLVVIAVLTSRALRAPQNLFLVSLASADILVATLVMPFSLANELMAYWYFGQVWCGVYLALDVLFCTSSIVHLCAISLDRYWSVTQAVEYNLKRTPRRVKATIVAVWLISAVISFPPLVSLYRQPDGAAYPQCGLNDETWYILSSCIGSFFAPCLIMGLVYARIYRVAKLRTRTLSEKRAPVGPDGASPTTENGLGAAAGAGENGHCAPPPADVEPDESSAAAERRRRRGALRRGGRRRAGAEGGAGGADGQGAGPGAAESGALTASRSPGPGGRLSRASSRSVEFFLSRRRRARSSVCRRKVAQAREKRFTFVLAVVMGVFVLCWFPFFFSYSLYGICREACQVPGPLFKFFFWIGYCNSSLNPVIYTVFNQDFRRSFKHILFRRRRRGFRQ
T4 sequence (P18089 whole entry): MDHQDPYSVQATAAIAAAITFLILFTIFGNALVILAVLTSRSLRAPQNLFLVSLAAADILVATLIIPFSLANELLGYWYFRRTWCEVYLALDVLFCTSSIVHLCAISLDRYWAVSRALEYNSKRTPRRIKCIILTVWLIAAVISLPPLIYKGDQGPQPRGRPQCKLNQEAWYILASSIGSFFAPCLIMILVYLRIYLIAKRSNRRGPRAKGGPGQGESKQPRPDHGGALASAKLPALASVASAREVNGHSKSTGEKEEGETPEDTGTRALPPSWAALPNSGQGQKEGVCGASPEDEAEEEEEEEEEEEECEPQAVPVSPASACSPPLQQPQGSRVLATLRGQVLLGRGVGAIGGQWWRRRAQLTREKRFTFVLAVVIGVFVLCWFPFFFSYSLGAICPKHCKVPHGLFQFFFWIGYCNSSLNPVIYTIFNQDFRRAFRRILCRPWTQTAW

[9] = target: Sodium-dependent dopamine transporter (Homo sapiens, UniProt Q01959); assay: Inhibitory concentration against dopamine transporter
Chain of Sodium-dependent dopamine transporter (Q01959 whole entry): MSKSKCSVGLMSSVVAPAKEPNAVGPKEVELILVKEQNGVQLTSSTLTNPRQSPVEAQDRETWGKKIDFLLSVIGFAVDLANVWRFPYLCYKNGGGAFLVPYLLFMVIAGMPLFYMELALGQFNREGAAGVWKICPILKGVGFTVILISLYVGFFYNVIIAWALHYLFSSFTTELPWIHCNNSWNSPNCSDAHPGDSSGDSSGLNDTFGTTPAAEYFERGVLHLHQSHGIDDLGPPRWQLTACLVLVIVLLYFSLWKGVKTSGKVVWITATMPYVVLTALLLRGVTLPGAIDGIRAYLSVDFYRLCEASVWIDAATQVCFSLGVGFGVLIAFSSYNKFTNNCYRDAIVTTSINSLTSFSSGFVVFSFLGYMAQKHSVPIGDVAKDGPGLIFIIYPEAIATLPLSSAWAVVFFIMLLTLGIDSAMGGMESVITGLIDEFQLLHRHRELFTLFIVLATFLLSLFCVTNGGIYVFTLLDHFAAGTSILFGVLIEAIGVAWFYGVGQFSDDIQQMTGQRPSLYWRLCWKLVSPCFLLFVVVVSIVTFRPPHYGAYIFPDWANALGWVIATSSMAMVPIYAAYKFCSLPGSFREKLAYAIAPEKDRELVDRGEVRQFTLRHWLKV

Histamine H1 receptor = Histamine H1 receptor (Homo sapiens, UniProt P35367); assay: Inhibitory concentration against Histamine H1 receptor
Chain of Histamine H1 receptor (P35367 whole entry): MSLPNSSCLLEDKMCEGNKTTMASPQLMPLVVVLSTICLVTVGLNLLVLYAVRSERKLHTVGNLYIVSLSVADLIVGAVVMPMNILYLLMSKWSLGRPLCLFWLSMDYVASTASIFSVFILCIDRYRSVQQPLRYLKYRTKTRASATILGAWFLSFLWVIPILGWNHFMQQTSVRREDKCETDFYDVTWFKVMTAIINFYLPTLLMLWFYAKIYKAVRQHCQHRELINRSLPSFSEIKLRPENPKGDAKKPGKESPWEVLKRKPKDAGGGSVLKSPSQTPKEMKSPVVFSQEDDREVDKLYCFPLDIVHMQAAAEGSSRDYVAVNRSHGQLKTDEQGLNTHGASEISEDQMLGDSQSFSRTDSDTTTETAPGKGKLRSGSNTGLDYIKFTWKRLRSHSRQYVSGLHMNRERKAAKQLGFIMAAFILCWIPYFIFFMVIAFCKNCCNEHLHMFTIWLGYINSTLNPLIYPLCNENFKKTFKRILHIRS

[10] = target: T1, 5-hydroxytryptamine receptor 2C; assay: Inhibitory concentration against human 5-hydroxytryptamine 2C receptor expressed in CHO-K1 cells using [3H]mesulergine; format: cell-based; method in brief: as §1
[11] = Solubility was determined by addition of 10 mM DMSO solution of test compound to PBS (pH 7) until opalescence

Compound: CCOc1ccc(/C=C/C(=O)Nc2ccc3nc(N4CCN(C)CC4)cc(C)c3c2)cc1OC
- inhibition [1]: 52%

Compound: CC(=O)OCCN(C)c1cc(C)c2cc(NC(=O)COc3ccc(Cl)cc3Cl)ccc2n1
- IC50 [2]: > 10 µM

Compound: CCN1CCN(c2cc(C)c3cc(NC(=O)c4cc(=O)c5ccccc5o4)ccc3n2)CC1
- inhibition [1]: 71%

Compound: Cc1cc(N(C)CCN(C)C)nc2ccc(NC(=O)/C=C/c3ccc(OC(F)(F)F)cc3)cc12
- IC50 [3]: 0.8 µM
- IC50 [4]: 0.9 µM
- IC50 (D(3) dopamine receptor): 2.3 µM
- IC50 [5]: 0.48 µM
- IC50 (Histamine H2 receptor): 0.86 µM
- IC50 [6]: 1.9 µM
- IC50 [7]: 1.3 µM
- IC50 (D(1A) dopamine receptor): 0.9 µM
- IC50 [8]: 1.3 µM
- IC50 [9]: 10 µM
- IC50 (Histamine H1 receptor): > 10 µM

Compound: Cc1cc(N(C)CCO)nc2ccc(NC(=O)COc3ccc(Cl)cc3Cl)cc12
- IC50 [2]: > 10 µM
- IC50 [10]: 5.9 µM
- solubility kinetic ([11]; PBS): 5 µM (≈ 2.17 µg/mL)

Compound: Cc1cc(N(C)CCO)nc2ccc(NC(=O)/C=C/c3ccc(OC(F)(F)F)cc3)cc12
- IC50 [2]: 6.4 µM
- IC50 [10]: > 10 µM

Compound: CCN1CCN(c2cc(C)c3cc(NC(=O)c4ccc(OC)cc4)ccc3n2)CC1
- inhibition [1]: 40%

Compound: CCN1CCCC1CNc1cc(C)c2cc(NC(=O)COc3ccc(OC(F)(F)F)cc3)ccc2n1 (stereo not drawn)
- IC50 [2]: > 10 µM
- IC50 [10]: 4.7 µM

Compound: Cc1cc(NC(C)CN(C)C)nc2ccc(NC(=O)/C=C/c3ccc(OC(F)(F)F)cc3)cc12 (stereo not drawn)
- IC50 [10]: 18 µM

Compound: CNCCN(C)c1cc(C)c2cc(NC(=O)COc3ccc(Cl)cc3Cl)ccc2n1
- IC50 [10]: 0.77 µM
- solubility kinetic ([11]; buffer): 100 µM (≈ 44.7 µg/mL)

Compound: Cc1cc(N2CCOCC2)nc2ccc(NC(=O)COc3ccc(OC(F)(F)F)cc3)cc12
- IC50 [2]: > 10 µM
- IC50 [10]: > 10 µM
- solubility kinetic ([11]; PBS): 25 µM (≈ 11.5 µg/mL)

Compound: Cc1cc(N2CCC(N)CC2)nc2ccc(NC(=O)COc3ccc(OC(F)(F)F)cc3)cc12
- IC50 [2]: 4.7 µM
- solubility kinetic ([11]; PBS): 150 µM (≈ 71.2 µg/mL)

Compound: Cc1cc(N2CCN(C)CC2)nc2ccc(NC(=O)COc3ccc(OC(F)(F)F)cc3)cc12
- solubility kinetic ([11]; PBS): 120 µM (≈ 56.9 µg/mL)

Compound: Cc1cc(NCCN(C)C)nc2ccc(NC(=O)/C=C/c3ccc(OC(F)(F)F)cc3)cc12
- IC50 [2]: 8.4 µM
- IC50 [10]: 5.7 µM
